Source: PubChem (several laboratories)
ROCK2 blocker: ROCK2 (human) kinase inhibition. O75116. actives 0.35% (n = 60,000). inhibition, % at 6 µM. purified ROCK2, Kinase-Glo ATP depletion luminescence;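 active = inhibition above the screen-wide mean inhibition plus 3 SD, cut at about 18% in these data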
SF-1 act: activates the human nuclear receptor SF-1 | AID 522 | CHO-K1 Gal4-SF-1 LBD luciferase reporter; % increase over DMSO SF-1-specific signal | activation, % at 10 µM | actives 1.9% (n = 65,000) | Q13285;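 active = activation above the mean activation of all tested compounds plus 3 SD, cut at about 50% in these data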
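Assay system – CHO-K1 cells with Gal4–hSF-1 LBD chimera plus Gal4-driven luciferase · Quantity – 4,000 cells per well · Times – compound added 1 h post-seeding, 20 h exposure at 37 °C, 5% CO2 · Measured by – luciferase light emission · Benchmarks – DMSO and mock-transfected background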
WNV protease inh: inhibitors of West Nile virus NS2B-NS3 protease | P06935 | actives 0.18% (n = 65,000) | WNV NS2B-NS3 protease, fluorogenic substrate Ex360/Em465; stronger effect = lower value | z-score (concentration not given with the values); in the data active = z-score below about -3
PKA inh: inhibitors of human protein kinase A | P17612 | PKA Kemptide phosphorylation, Kinase-Glo ATP luminescence | inhibition, % at 6 µM | actives 0.1% (n = 65,000) | AID 524;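 active = inhibition above the screen-wide mean inhibition plus 3 SD, cut at about 21% in these data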
RORA act: RORA (human) activation | actives 1.5% (n = 65,000) | CHO-K1 Gal4-RORA LBD luciferase reporter, luminescence; percent increase over mock-subtracted basal signal | activation, % at 10 µM | P35398 | AID 560;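 active = activation above the mean of all tested compounds plus 3 SD, cut at about 49% in these data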
Target sequence (P35398 whole entry, looked up, the tested form may be a part): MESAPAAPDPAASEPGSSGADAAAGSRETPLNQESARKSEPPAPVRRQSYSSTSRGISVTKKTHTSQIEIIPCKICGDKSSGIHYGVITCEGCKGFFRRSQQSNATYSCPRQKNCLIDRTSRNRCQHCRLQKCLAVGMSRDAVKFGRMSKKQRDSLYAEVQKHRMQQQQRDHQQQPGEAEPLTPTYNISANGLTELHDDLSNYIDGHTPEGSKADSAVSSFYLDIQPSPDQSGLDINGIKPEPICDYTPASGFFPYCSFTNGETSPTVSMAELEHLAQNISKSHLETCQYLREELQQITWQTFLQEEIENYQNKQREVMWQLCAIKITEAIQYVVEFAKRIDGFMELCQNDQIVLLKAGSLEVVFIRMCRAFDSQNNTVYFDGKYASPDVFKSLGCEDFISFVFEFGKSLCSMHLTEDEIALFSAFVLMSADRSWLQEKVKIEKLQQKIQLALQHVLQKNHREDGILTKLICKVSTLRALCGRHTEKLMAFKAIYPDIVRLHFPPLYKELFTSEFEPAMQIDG
JNK3 inh: inhibitors of human JNK3 kinase; purified JNK3 kinase activity, HTS; AID 746; actives 0.61% (n = 60,000); inhibition, % at 8 µM; P53779; in the data active = inhibition above about 17%
A number is an active result; – = inactive; · = not tested or not shown. An excerpt weighted towards active compounds, which were near 3.4% of everything screened.

SMILES | ROCK2 blocker | SF-1 act | WNV protease inh | PKA inh | RORA act | JNK3 inh
COc1ccc2nc(C)cc(N3CCOCC3)c2c1 | – | – | – | – | – | –
Cc1ccc2c(c1)c1ncnc(N3CCOCC3)c1n2C | – | – | – | – | – | –
CC1=CC(C)=Nc2ccc(C)cc2N1 | – | 76 | – | – | 58 | –
C=CCN(C(=O)CCC(=O)O)C1CC(=O)N(c2ccc(OCCC)cc2)C1=O (stereo not given) | – | – | – | – | – | –
Clc1ccccc1CSc1ncccn1 | – | – | – | – | – | –
Cc1csc2nc(CNC(=O)CCC(=O)O)cn12 | – | – | – | – | – | –
Cc1cc(-c2ccccc2)nc(N2CCC(C(=O)NC(C)C)CC2)n1 | – | 96.8 | – | – | 66.6 | –
COc1ccc(CCNS(=O)(=O)c2ccc3c(c2)OCCO3)cc1OC | · | – | – | – | – | ·
CCCCC(=O)Nc1cc(NC(=O)CCCC)cc(C(=O)O)c1 | – | – | – | – | – | –
CC(=O)Nc1ccc(C(=O)OC2CCOC2=O)cc1 (stereo not given) | – | – | – | – | – | –
c1ccc2c(-c3nc(C4CCCCC4)no3)cc(-c3ccncc3)nc2c1 | – | – | – | – | – | –
CCOc1cc(C2NC(=O)NC(C)=C2C(=O)OCc2ccccc2)ccc1O (stereo not given) | – | – | – | – | – | 19.2
c1nc(N2CCCC2)c2[nH]cnc2n1 | · | – | · | 21.6 | – | ·
CN1C=CC(=C2C(=O)c3ccccc3C2=O)C=C1 | – | – | – | – | 52 | 32
CCSc1nnc(NC(=O)C(C)(C(F)(F)F)C(F)(F)F)s1 | – | – | – | – | – | –
O=C(COC(=O)c1cccc(NC(=O)c2ccco2)c1)c1ccc(Br)cc1 | – | – | – | – | – | –
Cn1c(=O)c2c(ncn2CC(=O)Nc2ccc(Cl)cc2Cl)n(C)c1=O | – | – | – | – | – | –
Cc1ccnc(NC(=O)c2c(O)c3ccccc3n(C)c2=O)c1 | – | 76.1 | – | – | 74.5 | –
COc1ccc(CCNC(=O)c2c(O)c3cccc4c3n(c2=O)CC4)cc1 | – | – | -4.7 | – | – | –
COc1ccccc1Nc1ncc(-c2cccs2)s1 | – | 95 | – | – | – | –
Cc1nc(N)sc1-c1csc(Nc2ccccc2)n1 | – | 90 | – | – | 50 | –
N#CC1=C(c2ccccc2)N=P(N2CCOCC2)(N2CCOCC2)N=C1N1CCOCC1 | · | – | – | – | – | ·
O=C(COc1ccc(F)cc1Br)N1CCc2ccccc21 | – | 51 | – | – | – | –
COc1ccc(-c2nc(=S)[nH][nH]2)cc1 | – | – | – | – | – | –
Clc1ccc(-n2ncc3c(NCc4cccs4)ncnc32)cc1 | – | 74 | – | – | – | –
SMILES | ROCK2 blocker | SF-1 act | WNV protease inh | PKA inh | RORA act | JNK3 inh
CCOC(=O)N1CCN(c2cc3nccnc3cc2F)CC1 | – | – | – | – | – | –
c1ccc(-c2nc3nc4ccccc4nc3n2Cc2ccco2)cc1 | – | – | – | – | 62 | –
CCSc1nnc(Nc2ccccc2)s1 | – | 54 | – | – | – | –
CN(C)/C=N/c1nc2ccc3c(c2s1)CCCC3 | – | 59 | – | – | 66 | –
CCCCNC(=O)c1nnn(-c2ccccc2)c1N | – | 66.6 | – | – | – | –
COc1ccc(CCNC(=O)c2cc3ccccn3n2)c(OC)c1OC | – | – | – | – | – | –
COc1ccc(-c2nc3c(Br)c(N)c(Br)cc3o2)cc1 | – | 73 | – | – | – | –
CCSc1nnc(NC(=O)c2ccco2)s1 | – | – | – | – | 53 | –
O=c1c(-c2ccc(Br)cc2)coc2c(CN3CCOCC3)c(O)ccc12 | – | – | – | – | – | –
COc1ccc(NC2c3ccccc3C(=O)N2c2cccnc2)cc1Cl (stereo not given) | – | – | – | – | – | –
Cn1c(=O)n(CCc2ccccc2)c(=O)c2c1nc1n2CCCN1c1ccc(F)cc1 | – | – | – | – | – | –
COc1cc(OC)c(NC2c3ccccc3C(=O)N2c2cc(C)ccn2)cc1Cl (stereo not given) | – | – | – | – | 84 | –
COc1ccc2nc(SCC(=O)N3CCNC3=O)[nH]c2c1 | – | 64.8 | – | – | – | –
Nc1nonc1-c1noc(COc2ccccc2Cl)n1 | – | 68.6 | – | – | 87.9 | –
CCOc1ccc(CC(=O)N2CCN(c3ccc(N4CCOCC4)nn3)CC2)cc1OCC | – | – | – | – | – | –
COc1ccc2c(c1OC)C(=O)N1c3ccccc3SC21 (stereo not given) | – | 72 | – | – | – | –
COc1ccc(-c2cn3c(C)c(C(=O)N4CCN(c5ccc(OC)cc5)CC4)sc3n2)cc1 | – | – | – | – | – | –
Nc1ccccc1SCc1cn2cccnc2n1 | – | – | – | – | – | –
CC1=C(C)SC(=C(C#N)c2nnc(N3CCOCC3)n2-c2ccccc2)S1 | – | – | – | – | – | –
CCOC(=O)c1c(C)nc(-c2ccccc2)nc1N | – | 58.5 | – | – | 51.1 | –
O=C(Nc1cc(=O)c2ccccc2o1)N1CCCCC1 | · | – | – | – | – | ·
CCOC(=O)c1sc(=NC(=O)c2cccc(OC)c2)n(C)c1C | – | 56.9 | – | – | – | –
Cc1csc2nc(CNC(=O)c3ccco3)cn12 | – | 52 | – | – | – | –
Cc1ccc(C)c(N2CCN(c3cc(C)nc4nnnn34)CC2)c1 | – | – | – | – | – | –
CC(=O)N1CCN(c2ccc(NC(=O)c3ccc4c(c3)OCCO4)cc2)CC1 | – | – | – | – | – | –
SMILES | ROCK2 blocker | SF-1 act | WNV protease inh | PKA inh | RORA act | JNK3 inh
CC(C)Cc1nnc(NC(=O)CSc2nc(=O)cc(N)n2-c2ccccc2)s1 | – | – | – | – | – | –
O=C(Nc1ccc2c(c1)OCO2)c1ccc(COc2ccc3c(c2)CCC3)o1 | – | 61 | – | – | – | –
CCCC1(CCC)NC(=O)N(CC(=O)Nc2cccc(OC)c2)C1=O | – | – | – | – | – | –
Cc1ccc2nc(C)cc(OCC(=O)O)c2c1 | – | – | – | – | – | –
COc1cc(C#CC#CCN2CCCCC2)ccc1O | – | – | – | – | – | –
O=C(Nc1nnc(SCc2ccc(Cl)cc2)s1)c1ccco1 | – | – | – | – | – | –
Nc1c(Br)cc2oc(-c3ccccc3)nc2c1Br | – | 76 | – | – | 52 | –
O=C(Nc1ccc2c(c1)OCO2)C1CCN(Cc2cnn(-c3ccccc3)c2-n2cccc2)CC1 | · | – | – | – | – | ·
O=C(c1ccco1)N1C(=O)c2cccc3cccc1c23 | – | – | – | – | – | –
Cn1c(CSc2nc3ccccc3s2)n[nH]c1=S | – | – | – | – | – | –
O=C(CSc1ncccn1)NCc1ccccc1Cl | – | 68.3 | – | – | – | –
NC(=O)CN1CCN(C(=O)Nc2ccccc2)CC1 | – | – | – | – | – | –
COc1ccc2sc(NC(=O)CC(C)C)nc2c1 | – | 66 | – | – | – | –
